These results are taken from ChEMBL document CHEMBL4819027, “Design, synthesis and biological evaluation of novel 2-(4-(1H-indazol-6-yl)-1H-pyrazol-1-yl)acetamide derivatives as potent VEGFR-2 inhibitors” (Eur J Med Chem, 2021).

In one test the test system is A549. The test is described as follows: Antiproliferative activity against human A549 cells assessed as cell growth inhibition after 72 hrs by MTT assay. The format is functional, cell-based. The note with it: A549, 72 h. The procedure, abridged: (§1)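 Log-phase cells were seeded at 5 × 10³ per well and attached 24 h. HT-29 and GES-1 were grown in DMEM-based medium, A549/HepG2/HGC-27 in RPMI-1640, HUVEC in ECM with ECGS; all media had 10% FBS. Cells were exposed to graded compound concentrations for 72 h at 37 °C. MTT (5 mg/mL stock) was added for 4 h, formazan dissolved in DMSO, and A490 read. IC50 was obtained by nonlinear sigmoidal regression; mean ± S.E. of three experiments.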
For orientation: Tetrazolium dyes change colour on reduction, which living cells bring about.

In test [1] the test system is HGC-27. The test is described as follows: Induction of apoptosis in human HGC-27 cells assessed as late apoptotic cells level at 5 uM incubated for 24 hrs by propidium iode and annexin V-FITC staining based flow cytometry (reference value: 0.86%). Format: functional. A general note: A flow cytometer gives signals particle by particle.
The test system of test [2] is HUVEC. The test is described as follows: Cytotoxicity against human HUVEC cells assessed as inhibition of cell growth incubated for 72 hrs by MTT assay. The format is cell-based. The gist of the method: as §1
For test [3], the system named is HGC-27. The experiment in a line: Induction of apoptosis in human HGC-27 cells assessed as total apoptotic cells level at 5 uM incubated for 24 hrs by propidium iode and annexin V-FITC staining based flow cytometry. The format is functional.
For test [4], the system named is HGC-27. The experiment in a line: Induction of apoptosis in human HGC-27 cells assessed as early apoptotic cells level at 5 uM incubated for 24 hrs by propidium iode and annexin V-FITC staining based flow cytometry (reference value: 1.48%). Format: functional.
Test [5] concerns HGC-27. The test is described as follows: Induction of apoptosis in human HGC-27 cells assessed as necrotic cells level at 5 uM incubated for 24 hrs by propidium iode and annexin V-FITC staining based flow cytometry (reference value: 1.64%). Format: functional.
The next test has as its system GES1. The test is described as follows: Cytotoxicity against human GES-1 cells assessed as inhibition of cell growth incubated for 72 hrs by MTT assay. Format: cell-based. To be noted: GES1, 72 h. The procedure, abridged: as §1
A further test relates to HepG2. The test is described as follows: Antiproliferative activity against human HepG2 cells assessed as cell growth inhibition after 72 hrs by MTT assay. Format: functional, cell-based. To be noted: HepG2, 72 h. The gist of the method:
as §1

The subject of test [6] is HGC-27. The experiment in a line: Antiproliferative activity against human HGC-27 cells assessed as cell growth inhibition after 72 hrs by MTT assay. The format is functional, cell-based. The note with it: HGC-27, 72 h. The gist of the method: as §1
In test [7] the test system is HUVEC. The experiment in a line: Antiangiogenic activity against HUVEC cells assessed as reduction in VEGF-induced tube formation tube formation incubated for 12 hrs by matrigel-based assay. The format is functional, cell-based. The note with it: Homo sapiens. The procedure, abridged:
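HUVECs at 4 × 10⁵ cells/mL seeded on Matrigel that had been polymerized 1 h at 37 °C. Cells were stimulated with 20 ng/mL VEGF and treated with compound (1, 2.5, 5 and 10 μM) or 0.1% DMSO vehicle for 12 h at 37 °C. Tubes were imaged by inverted microscopy. Tube length, surface area and branch points were quantified as pixel area.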

Test [8] deals with HGC-27. The test is described as follows: Induction of apoptosis in human HGC-27 cells assessed as viable cells level at 5 uM incubated for 24 hrs by propidium iode and annexin V-FITC staining based flow cytometry (reference value: 96.0%). Format: functional.
The subject of another test is HT-29. The test is described as follows: Antiproliferative activity against human HT-29 cells assessed as cell growth inhibition after 72 hrs by MTT assay. The format is functional, cell-based. To be noted: HT-29, 72 h. The gist of the method: as §1

In the case of `CNC(=O)c1cc(Oc2ccc(NC(=O)Nc3ccc(Cl)c(C(F)(F)F)c3)cc2)ccn1` [SORAFENIB], the IC50 in the test with A549 is 5.13 µM; in the test with HUVEC [2], 8.33 µM; in the test on GES1 it was 9.59 µM; in the test with HepG2, 6.18 µM; in the test on HGC-27 [6], 5.22 µM; in the test on HT-29, 5.57 µM. In addition, the Activity was determined as 18.5% in the test with HGC-27 [1]; 25.41% with HGC-27 [3]; 6.91% with HGC-27 [4]; 24% with HGC-27 [5]; 50.6% in the test with HGC-27 [8]. For the same molecule, the inhibition result in the test on HUVEC [7] is “Dose-Dependent Effect”.

As usually defined, the IC50 is the point on the concentration scale where inhibition reaches its midpoint.
